Test results: ChEMBL document CHEMBL1121415, “Inhibition of histamine-induced gastric secretion by flavone-6-carboxylic acids” (1980)
Several values for one entry are separate records, joined by “and”; a condition that tells them apart may be missing. Equal values may be shown once.

Columns and labels:
Assay type in all cases: functional
Rattus norvegicus [1] = assay: Inhibition of histamine-induced gastric acid secretion in the rat following 80 mg/kg s.c. administration.; conditions: Stomach, sc
Procedure, shortened: (§1)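 Compound was given subcutaneously at 1 mL/kg to 48-h-fasted rats in groups of 10; controls received saline. Pylorus ligation under ether followed 30 min later. Histamine 2.5 mg/kg sc was given at 15-min intervals for 3 h. Gastric juice was titrated with 0.02 N NaOH to pH 7.0 to give total acid output, expressed as % mean inhibition vs controls, with ANOVA.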

Rattus norvegicus [2] = assay: The compound was tested for its ability to inhibit histamine-induced gastric acid secretion in the rat at a dose of 70 mg/kg, sc; conditions: Stomach, route subcutaneous; procedure, shortened: as §1
Rattus norvegicus [3] = assay: The compound was tested for its ability to inhibit histamine-induced gastric acid secretion in the rat at a dose of 76 mg/kg, sc; conditions: Stomach, route subcutaneous; procedure, shortened: as §1
Rattus norvegicus [4] = assay: % inhibition in total acid secretion when tested orally in rat ligated stomach preparation at 100 mg/kg peroral dose; conditions: route oral
Procedure, shortened: (§2)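 Rats fasted 48 h with water ad libitum, in groups of 10, were dosed orally by gavage at 1 mL/kg; controls received saline. After 30 min, under ether, the pylorus was ligated. Histamine 2.5 mg/kg sc was given right after surgery and every 15 min for 3 h. Gastric juice was titrated with 0.02 N NaOH to pH 7.0 ± 0.1 as mequiv H+/100 g. Mean % inhibition vs controls was tested by ANOVA.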

Rattus norvegicus [5] = assay: % inhibition in total acid secretion when tested orally in rat ligated stomach preparation at 200 mg/kg peroral dose; conditions: route oral; procedure, shortened: as §2
Rattus norvegicus [6] = assay: Determined as […] and at 150 mg/kg peroral dose; conditions: route oral; procedure, shortened: as §2
Rattus norvegicus [7] = assay: Determined as […] and at 200 mg/kg peroral dose; conditions: route oral; procedure, shortened: as §2
Rattus norvegicus [8] = assay: Determined as […] and at 50 mg/kg peroral dose; conditions: route oral; procedure, shortened: as §2
Rattus norvegicus [9] = assay: Gastric juice volume when tested orally in rat ligated stomach preparation at 100 mg/kg peroral dose; conditions: route oral
Procedure, shortened: (§3)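 Orally gavaged rats (1 mL/kg; saline controls; 48-h fast, groups of 10) had pylorus ligation under ether 30 min post-dose. They then received histamine 2.5 mg/kg sc every 15 min for 3 h. At sacrifice, stomach contents were aspirated and the gastric juice volume in mL was recorded. Results are given as mean ± SD.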

Rattus norvegicus [10] = assay: Gastric juice volume when tested orally in rat ligated stomach preparation at 150 mg/kg peroral dose; conditions: route oral; procedure, shortened: as §3
Rattus norvegicus [11] = assay: Gastric juice volume when tested orally in rat ligated stomach preparation at 200 mg/kg peroral dose; conditions: route oral; procedure, shortened: as §3
Rattus norvegicus [12] = assay: Gastric juice volume when tested orally in rat ligated stomach preparation at 50 mg/kg peroral dose; conditions: route oral; procedure, shortened: as §3
Rattus norvegicus [13] = assay: Determined as […] and at 100 mg/kg peroral dose; conditions: route oral; procedure, shortened: as §2
Rattus norvegicus [14] = assay: The compound was tested for its ability to inhibit histamine-induced gastric acid secretion in the rat at a dose of 60 mg/kg, sc; conditions: Stomach, route subcutaneous; procedure, shortened: as §1
Rattus norvegicus [15] = assay: The compound was tested for its ability to inhibit histamine-induced gastric acid secretion in the rat at a dose of 66 mg/kg, sc; conditions: Stomach, route subcutaneous; procedure, shortened: as §1
Rattus norvegicus [16] = assay: The compound was tested for its ability to inhibit histamine-induced gastric acid secretion in the rat at a dose of 90 mg/kg, sc; conditions: Stomach, route subcutaneous; procedure, shortened: as §1
Rattus norvegicus [17] = assay: % inhibition in total acid secretion when tested orally in rat ligated stomach preparation at 150 mg/kg peroral dose; conditions: route oral; procedure, shortened: as §2
Rattus norvegicus [18] = assay: % inhibition in total acid secretion when tested orally in rat ligated stomach preparation at 75 mg/kg peroral dose; conditions: route oral; procedure, shortened: as §2
Rattus norvegicus [19] = assay: Determined as […] and at 75 mg/kg peroral dose; conditions: route oral; procedure, shortened: as §2
Rattus norvegicus [20] = assay: Gastric juice volume when tested orally in rat ligated stomach preparation at 75 mg/kg peroral dose; conditions: route oral; procedure, shortened: as §3

## COc1ccc(-c2oc3ccc(C(=O)O)cc3c(=O)c2OC)cc1
Rattus norvegicus [1]
  inhibition in vivo at 80 mg/kg: 22%

## CS(=O)(=O)c1ccc(-c2cc(=O)c3cc(C(=O)O)ccc3o2)cc1
Rattus norvegicus [2]
  inhibition in vivo at 70 mg/kg: 41%

## CC(C)c1ccc(-c2oc3ccc(C(=O)O)cc3c(=O)c2O)cc1
Rattus norvegicus [1]
  inhibition in vivo at 80 mg/kg: 24%

## O=C(O)c1ccc2oc(-c3ccccc3Br)c(O)c(=O)c2c1
Rattus norvegicus [1]
  inhibition in vivo at 80 mg/kg: 22%

## CCCCCCOc1ccc(-c2oc3ccc(C(=O)O)cc3c(=O)c2OC)cc1
Rattus norvegicus [3]
  inhibition in vivo at 76 mg/kg: -12%

## CCCCCCc1ccc(-c2cc(=O)c3cc(C(=O)O)ccc3o2)cc1
Rattus norvegicus [1]
  inhibition in vivo at 80 mg/kg: 2%

## Cc1ccc(-c2oc3ccc(C(=O)O)cc3c(=O)c2OC(C)C)cc1
Rattus norvegicus [1]
  inhibition in vivo at 80 mg/kg: 8%

## O=C(O)c1ccc2oc(-c3ccc(Cl)cc3)c(O)c(=O)c2c1
Rattus norvegicus [1]
  inhibition in vivo at 80 mg/kg: -19%

## COc1ccc(-c2oc3ccc(C(=O)O)cc3c(=O)c2O)cc1
Rattus norvegicus [1]
  inhibition in vivo at 80 mg/kg: 24%

## O=C(O)c1ccc(-c2oc3ccc(C(=O)O)cc3c(=O)c2O)cc1
Rattus norvegicus [1]
  inhibition in vivo at 80 mg/kg: 23%

## COc1ccc(-c2oc3ccc(C(=O)O)cc3c(=O)c2OC(C)C)cc1
Rattus norvegicus [4]
  Inhibition: 4% and 9%
Rattus norvegicus [5]
  Inhibition: 34% and 59%
Rattus norvegicus [1]
  inhibition in vivo at 80 mg/kg: 35%
Rattus norvegicus [6]
  mequiv of HCl: 0.161
Rattus norvegicus [7]
  mequiv of HCl: 0.101
Rattus norvegicus [8]
  mequiv of HCl: 0.238
Rattus norvegicus [9]
  Volume: 5.16 mL
Rattus norvegicus [10]
  Volume: 4.8 mL
Rattus norvegicus [11]
  Volume: 3.68 mL
Rattus norvegicus [12]
  Volume: 5.13 mL
Rattus norvegicus [13]
  mequiv of HCl: 0.226

## COc1c(-c2ccc(Cl)cc2)oc2ccc(C(=O)O)cc2c1=O
Rattus norvegicus [1]
  inhibition in vivo at 80 mg/kg: 34%

## COc1ccc(-c2cc(=O)c3cc(C(=O)O)ccc3o2)cc1
Rattus norvegicus [1]
  inhibition in vivo at 80 mg/kg: 13%

## Cc1ccc(-c2oc3ccc(C(=O)O)cc3c(=O)c2O)cc1
Rattus norvegicus [1]
  inhibition in vivo at 80 mg/kg: -6%

## CCOc1ccc(-c2oc3ccc(C(=O)O)cc3c(=O)c2OC(C)C)cc1
Rattus norvegicus [14]
  inhibition in vivo at 60 mg/kg: 18%

## Cc1ccccc1-c1oc2ccc(C(=O)O)cc2c(=O)c1O
Rattus norvegicus [1]
  inhibition in vivo at 80 mg/kg: 15%

## O=C(O)c1ccc2oc(-c3ccc(F)cc3)cc(=O)c2c1
Rattus norvegicus [1]
  inhibition in vivo at 80 mg/kg: 21%

## CC(C)Oc1c(-c2ccc(C(C)C)cc2)oc2ccc(C(=O)O)cc2c1=O
Rattus norvegicus [1]
  inhibition in vivo at 80 mg/kg: 20%

## COc1c(-c2ccc(F)cc2)oc2ccc(C(=O)O)cc2c1=O
Rattus norvegicus [2]
  inhibition in vivo at 70 mg/kg: 4%

## COc1c(-c2ccc(C)cc2)oc2ccc(C(=O)O)cc2c1=O
Rattus norvegicus [1]
  inhibition in vivo at 80 mg/kg: 4%

## COc1cccc(-c2oc3ccc(C(=O)O)cc3c(=O)c2OC(C)C)c1
Rattus norvegicus [15]
  inhibition in vivo at 66 mg/kg: 12%

## CC(C)c1ccc(-c2cc(=O)c3cc(C(=O)O)ccc3o2)cc1
Rattus norvegicus [1]
  inhibition in vivo at 80 mg/kg: 19%

## CCCCCCOc1ccc(-c2oc3ccc(C(=O)O)cc3c(=O)c2O)cc1
Rattus norvegicus [1]
  inhibition in vivo at 80 mg/kg: -11%

## COc1cc(-c2oc3ccc(C(=O)O)cc3c(=O)c2O)cc(OC)c1OC
Rattus norvegicus [1]
  inhibition in vivo at 80 mg/kg: 24%

## COc1c(-c2ccc(C(C)C)cc2)oc2ccc(C(=O)O)cc2c1=O
Rattus norvegicus [1]
  inhibition in vivo at 80 mg/kg: 18%

## C/N=C(\S)NCCCCc1c[nH]cn1 [BURIMAMIDE]
Rattus norvegicus [16]
  inhibition in vivo at 90 mg/kg: 49%

## CNC(=S)NCCSCc1[nH]cnc1C [METIAMIDE]
Rattus norvegicus [17]
  inhibition in vivo at 150 mg/kg: 76%
Rattus norvegicus [18]
  inhibition in vivo at 75 mg/kg: 46%
Rattus norvegicus [6]
  mequiv of HCl: 0.064
Rattus norvegicus [19]
  mequiv of HCl: 0.148
Rattus norvegicus [10]
  Volume: 1.7 mL
Rattus norvegicus [20]
  Volume: 2.99 mL
